The text below walks through data of ChEMBL document CHEMBL3232818, “Imidazole-derived 2-[N-carbamoylmethyl-alkylamino]acetic acids, substrate-dependent modulators of insulin-degrading enzyme in amyloid-β hydrolysis” (Eur J Med Chem, 2014).

In brackets after ≈: the same amount, converted by molar mass. Activity calls are given as the source filed them. The rule behind the calls is not given here. Where only a bound is given, the exact number is not on record here.

Series [1] deals with Insulin-degrading enzyme (Homo sapiens) (UniProt P14735). Nature of the series: Inhibition of IDE in human SH-SY5Y cells expressing human APP751 with Swedish mutant/human […] assessed as increase of amyloid beta (1 to 42) level after 24 to 48 hrs by ELISA. The format is cell-based. The procedure, abridged:
(§1)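 SH-SY5Y APPswe and APPwt lines kept in DMEM with 10% fetal calf serum, 2 mM L-glutamine, 5% CO2, 37 °C. Seeded at 1.94 10^5 cells/well and treated 24 h later with vehicle or drug at 0.1 or 10 μM (from 10 mM DMSO stock) for 24 h and 48 h. Medium cleared by centrifugation and assayed by ELISA. Aβ1-42 used 100 μL of medium undiluted; Aβ1-40 used 10 μL diluted 1:10. Duplicates in three independent experiments, normalized to untreated cells.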
(ELISA stands for enzyme-linked immunosorbent assay.)

Series [2] concerns the target T1, Insulin-degrading enzyme (Mus musculus) (UniProt Q9JHR7).
T1 sequence (whole entry): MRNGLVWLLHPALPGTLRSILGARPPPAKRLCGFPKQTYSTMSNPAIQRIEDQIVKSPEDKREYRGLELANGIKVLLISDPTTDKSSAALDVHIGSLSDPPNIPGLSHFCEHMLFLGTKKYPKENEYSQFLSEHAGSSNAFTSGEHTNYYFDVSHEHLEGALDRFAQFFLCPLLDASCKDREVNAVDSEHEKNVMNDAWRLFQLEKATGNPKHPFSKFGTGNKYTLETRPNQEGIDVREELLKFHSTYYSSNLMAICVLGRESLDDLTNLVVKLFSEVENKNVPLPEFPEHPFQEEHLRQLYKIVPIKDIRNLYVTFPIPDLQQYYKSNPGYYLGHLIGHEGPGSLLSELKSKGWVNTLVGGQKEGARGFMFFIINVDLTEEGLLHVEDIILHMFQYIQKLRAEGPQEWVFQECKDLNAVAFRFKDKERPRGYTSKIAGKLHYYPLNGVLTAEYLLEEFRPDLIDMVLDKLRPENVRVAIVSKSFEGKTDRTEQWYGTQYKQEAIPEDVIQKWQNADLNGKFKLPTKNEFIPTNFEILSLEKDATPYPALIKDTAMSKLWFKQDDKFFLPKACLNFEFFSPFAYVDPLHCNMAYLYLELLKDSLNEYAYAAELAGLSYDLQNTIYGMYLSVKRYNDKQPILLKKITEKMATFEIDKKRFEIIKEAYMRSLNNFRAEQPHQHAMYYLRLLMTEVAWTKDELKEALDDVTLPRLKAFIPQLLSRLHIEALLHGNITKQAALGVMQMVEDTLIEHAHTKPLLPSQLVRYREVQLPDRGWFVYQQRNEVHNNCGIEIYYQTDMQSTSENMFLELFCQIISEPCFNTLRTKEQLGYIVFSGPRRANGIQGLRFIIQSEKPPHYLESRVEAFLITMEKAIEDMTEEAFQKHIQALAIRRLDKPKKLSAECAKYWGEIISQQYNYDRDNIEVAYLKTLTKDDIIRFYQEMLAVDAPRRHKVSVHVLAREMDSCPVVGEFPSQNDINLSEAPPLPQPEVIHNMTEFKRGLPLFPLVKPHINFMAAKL
Nature of the series: Inhibition of IDE in mouse Min6 cells assessed as effect on 2.8 mM of glucose-induced insulin secretion at 10 uM after 24 hrs by ELISA. The format is cell-based.

For series [3], the target named is T1, Insulin-degrading enzyme (Mus musculus). Nature of the series: Inhibition of IDE in mouse Min6 cells assessed as effect on 11 mM of glucose-induced insulin secretion at 10 uM after 24 hrs by ELISA. Format: cell-based.
Series [4] has the same target. Nature of the series: Inhibition of IDE in mouse Min6 cells assessed as effect on 20 mM of glucose-induced insulin secretion at 10 uM after 24 hrs by ELISA. The format is cell-based.
Series [5] concerns the target Insulin-degrading enzyme (Homo sapiens) (UniProt P14735). Nature of the series: Inhibition of IDE in immortalized human hepatocytes assessed as effect on insulin-induced PEPCK mRNA expression at 10 uM after 24 hrs by quantitative RT-PCR analysis. Format: cell-based. More on the design: scale not given: the % may be the effect or the level left. The conditions noted are these: Hepatocyte.

The target of a further series is T2, Insulin-degrading enzyme (Homo sapiens, UniProt P14735).
T2 sequence (P14735 whole entry): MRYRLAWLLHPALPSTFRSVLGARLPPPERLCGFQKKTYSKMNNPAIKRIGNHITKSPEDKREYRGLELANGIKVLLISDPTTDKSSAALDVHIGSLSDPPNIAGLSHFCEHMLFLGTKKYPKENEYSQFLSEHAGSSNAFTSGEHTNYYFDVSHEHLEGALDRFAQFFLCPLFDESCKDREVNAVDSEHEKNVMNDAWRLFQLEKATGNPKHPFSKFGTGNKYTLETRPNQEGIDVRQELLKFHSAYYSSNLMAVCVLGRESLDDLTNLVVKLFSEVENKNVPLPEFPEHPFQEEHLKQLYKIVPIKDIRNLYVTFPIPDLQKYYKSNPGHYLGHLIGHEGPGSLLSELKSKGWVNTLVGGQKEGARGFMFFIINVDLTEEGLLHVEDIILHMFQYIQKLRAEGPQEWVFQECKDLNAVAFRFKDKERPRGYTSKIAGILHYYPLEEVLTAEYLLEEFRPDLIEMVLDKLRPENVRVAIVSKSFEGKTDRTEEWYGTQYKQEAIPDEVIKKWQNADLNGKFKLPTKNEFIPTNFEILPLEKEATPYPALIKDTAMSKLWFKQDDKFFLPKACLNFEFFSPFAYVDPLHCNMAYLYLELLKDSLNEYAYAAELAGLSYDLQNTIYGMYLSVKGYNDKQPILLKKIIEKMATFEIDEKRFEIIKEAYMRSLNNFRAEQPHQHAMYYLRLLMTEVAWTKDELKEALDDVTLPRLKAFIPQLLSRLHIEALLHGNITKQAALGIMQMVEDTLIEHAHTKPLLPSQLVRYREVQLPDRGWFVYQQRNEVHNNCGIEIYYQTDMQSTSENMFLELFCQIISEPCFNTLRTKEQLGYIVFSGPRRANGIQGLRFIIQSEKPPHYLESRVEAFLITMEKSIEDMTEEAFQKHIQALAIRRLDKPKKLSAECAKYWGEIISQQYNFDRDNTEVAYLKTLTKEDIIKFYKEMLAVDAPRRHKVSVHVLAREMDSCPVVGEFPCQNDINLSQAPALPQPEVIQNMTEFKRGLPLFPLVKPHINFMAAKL
Nature of the series: Inhibition of human recombinant IDE-mediated amyloid beta (16 to 23) hydrolysis using ATTO 655-Cys-Lys-Leu-Val-Phe-Phe-Ala-Glu-Asp-Trp as substrate preincubated for 10 mins measured after 30 mins by spectrophotometer analysis.

For series [6], the target named is Insulin-degrading enzyme (Homo sapiens) (UniProt P14735). Nature of the series: Inhibition of human recombinant IDE-mediated insulin hydrolysis assessed as residual insulin level at 100 uM preincubated for 10 mins measured after 30 mins by spectrophotometer analysis.
A short description of series [7]: Solubility of the compound in PBS at pH 7.4. The format is physicochemical.
Series [8] can be described thus: PBS-octanol partition coefficient, log D of the compound. Format: physicochemical.
Series [9] can be described thus: Apparent permeability across human Caco2 cells at 10 uM after 1 hr by LC-MS/MS analysis. The format is ADME, cell-based. Particulars: Caco-2. A general note: Caco-2 monolayers are a common model of the intestinal barrier.
The test system of another series is Plasma. Nature of the series: Prodrug conversion in mouse plasma assessed as half life of BDM43079 formation at 10 uM by LC-MS/MS analysis. The format is ADME, cell-free.
Series [10] in a line: Prodrug conversion in IHH cell culture medium assessed as half life of BDM43079 formation at 10 uM by LC-MS/MS analysis. The format is ADME, cell-based. The conditions noted are these: human, hh. The procedure, abridged:
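Conversion to the active acid followed in William's E medium with 10% fetal calf serum.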

Series [11] deals with Insulin-degrading enzyme (Homo sapiens) (UniProt P14735). Nature of the series: Inhibition of IDE in human SH-SY5Y cells expressing human APP751 with Swedish mutant/human […] assessed as increase of amyloid beta (1 to 40) level after 24 to 48 hrs by ELISA. Format: cell-based. The procedure, abridged: as §1
Series [12] has the same target. Nature of the series: Inhibition of IDE in human SH-SY5Y cells expressing human APP751 with Swedish mutant/human […] assessed as effect on CTFs level after 24 to 48 hrs by Western blot. For orientation: Immunoblotting shows a protein as a band on a membrane.
The target is the same in series [13]. Nature of the series: Inhibition of IDE in human SH-SY5Y cells expressing human APP751 with Swedish mutant/human […] assessed as effect on APP holoproteins level after 24 to 48 hrs by Western blot.

What is called IC50 is the concentration at which inhibition is half-maximal. By solubility is commonly meant how much of the substance goes into solution per volume. Usually logD stands for the decadic logarithm of the distribution of all forms, ionised or not, between an organic phase and buffer at a given pH. As a reminder, the Papp is a coefficient for how fast a substance crosses the barrier. As to `CNC(=O)[C@H](Cc1c[nH]cn1)NC(=O)CN(CCCc1ccccc1)CC(=O)OC`, the inhibition entry in series [1] and in series [11] was “Dose-dependent effect” throughout. Besides, the Activity worked out at 21.2 µg/L in series [2]; 78.8 µg/L in [3]; 132 µg/L in series [4]; 62% in [5]; 50% in series [6]. The IC50 on Insulin-degrading enzyme was over 100 µM. In series [7], this compound displayed a solubility of 74 µM (≈ 30.7 µg/mL). For the same compound, in series [8], the logD was 1.1. Further, the Papp at 1 h, 10 µM in [9] is 0.2 ×10⁻⁶ cm/s. Moreover, the figures for the t1/2 (in the series on Plasma; in [10]) were 6 min and 11.3 h, respectively. Further, the inhibition result in series [12] and in series [13] was “inactive” each time.
